Results reported in ChEMBL document CHEMBL1123879, “Synthesis and antiarrhythmic activity of novel 3-alkyl-1-[omega-[4-[(alkylsulfonyl)amino]phenyl]-omega- hydroxyalkyl]-1H-imidazolium salts and related compounds” (J Med Chem, 1987).

Legend:
[1] = species on record: Canis familiaris; experiment: (§1) Concentration that causes 20% increase in functional refractory period (FRP) was determined on isolated canine ventricular muscle fibers; parameters: species or system Canis lupus familiaris, Muscle tissue
Procedure, shortened: (§2)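 Canine right ventricular papillary muscle strips superfused with O2/CO2-gassed saline at 36 ± 0.5 °C. Bipolar electrogram recording. Stimulated at 4× diastolic threshold (2 ms pulses), equilibrated 60 min. FRP measured at 1000 ms cycle length by S2 after every tenth S1 at shortening intervals. Cumulative concentrations; one compound per strip, with vehicle controls. Readout is concentration giving a 20% FRP change, or maximal change; log mean with 90% CI when n > 2.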

[2] = tested on: Canis familiaris; experiment: In vivo intraduodenal activity in mongrel dogs was assessed by % change in heart rate (10 mg/kg administered intradermally); format: functional, Canis lupus familiaris; conditions: in the assay text read “intraduodenally” for “intradermally”
Procedure, shortened: (§3)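 Healthy dogs (8–20 kg) of either sex, pentobarbital 30 mg/kg iv, ventilated, temperature held at 36 ± 0.5 °C. Compound given intraduodenally as suspension in 0.5% tragacanth. HR, BP and FRP measured at 45 min postdose; second dose if FRP/conduction change below 12%. Active dose means FRP change ≥ 12%; HR and BP given as % change, mean ± SEM.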

[3] = species on record: Canis familiaris; experiment: (§4) Concentration that causes 20% increase in ADP95 (action potential duration at 95% repolarization) was determined on isolated canine cardiac Purkinje fibers; format: functional; conditions: Canis lupus familiaris; Purkinje fiber
Procedure, shortened: (§5)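 Canine cardiac Purkinje fibres in gassed physiological saline (95% O2–5% CO2, pH 7.35–7.40) at 36 ± 0.5 °C. Paced at 1.0 Hz with 2 ms pulses at twice diastolic threshold. Intracellular microelectrode recording after up to 1 h of stabilisation; 30 min exposure per concentration; one compound per fibre, with vehicle controls. Readout is concentration giving a 20% change in APD95, or maximal APD95 change; log mean with 90% CI when n > 2.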

[4] = tested on: Canis familiaris; experiment: In vivo intraduodenal activity in mongrel dogs was assessed by % change in blood pressure (10 mg/kg administered intradermally); format: functional, Canis lupus familiaris, Artery; conditions: in the assay text read “intraduodenally” for “intradermally”; procedure, shortened: as §3
[5] = species on record: Canis familiaris; experiment: Maximum observed change in ADP95 from control value was determined in isolated canine cardiac uM; format: functional, Canis lupus familiaris; procedure, shortened: as §5
[6] = species on record: Canis familiaris; experiment: Maximum observed change in FRP from control was determined in isolated canine ventricular muscle fibers at a concentration of 100 uM; format: functional, Canis lupus familiaris, Muscle tissue; procedure, shortened: as §2
[7] = species on record: Canis familiaris; experiment: as §4; format: functional, Canis lupus familiaris, Purkinje fiber; procedure, shortened: as §5
[8] = species on record: Canis familiaris; experiment: as §1; conditions: Canis lupus familiaris; Muscle tissue; procedure, shortened: as §2
[9] = species on record: Canis familiaris; experiment: Concentration that causes 20% increase in ADP95 (action potential duration at 95% repolarization) was determined on isolated canine cardiac Purkinje fibers at a concentration range 0.01-10 uM; format: functional, Canis lupus familiaris, Purkinje fiber; procedure, shortened: as §5
[10] = species on record: Canis familiaris; experiment: Concentration that causes 20% increase in ADP95 (action potential duration at 95% repolarization) was determined on isolated canine cardiac Purkinje fibers;range is 11.2-18.6; format: functional, Canis lupus familiaris, Purkinje fiber; procedure, shortened: as §5
[11] = species on record: Canis familiaris; experiment: Concentration that causes 20% increase in functional refractory period (FRP) was determined on isolated canine ventricular muscle fibers;range is 3.7-162; parameters: species or system Canis lupus familiaris, Muscle tissue; procedure, shortened: as §2
[12] = tested on: Canis familiaris; experiment: In vivo antiarrhythmic efficacy in a PES model of mongrel dog expressed as percent change in heart rate at iv dose range of 0.1-30 mg/kg.; format: functional, Canis lupus familiaris
Procedure, shortened: (§6)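 Mongrel dogs (8–17 kg) with two-stage LAD occlusion 24 h earlier, anesthetized with thiopental 15 mg/kg and ventilated; open chest. PES induces SVT/VF; two control arrhythmias 30 min apart. Compound given as 10-min iv infusion, PES repeated 20 min later, dose escalated while still inducible; noninducibility counts as effective. HR and BP reported as % change at effective dose, mean ± SEM.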

[13] = tested on: Canis familiaris; experiment: In vivo intraduodenal activity in mongrel dogs was assessed by percent change in blood pressure at active dose of 10 mg/kg, administered intradermally; format: functional, Canis lupus familiaris, Artery; conditions: in the assay text read “intraduodenally” for “intradermally”; procedure, shortened: as §3
[14] = tested on: Canis familiaris; experiment: In vivo intraduodenal activity in mongrel dogs was assessed by percent change in heart rate at active dose of 10 mg/kg, administered intradermally; format: functional, Canis lupus familiaris; conditions: in the assay text read “intraduodenally” for “intradermally”; procedure, shortened: as §3
[15] = tested on: Canis familiaris; experiment: In vivo antiarrhythmic efficacy in a PES model of mongrel dog expressed as percent change in blood pressure at iv dose range of 0.1-30 mg/kg.; format: functional, Canis lupus familiaris; procedure, shortened: as §6
[16] = tested on: Canis familiaris; experiment: In vivo antiarrhythmic efficacy in a programmed electrical stimulation (PES) model of mongrel dogs reported as number of animals effective at dose range of 0.1-30 mg/kg.; format: functional, Canis lupus familiaris, Heart; procedure, shortened: as §6
[17] = tested on: Canis familiaris; experiment: In vivo antiarrhythmic efficacy in a programmed electrical stimulation (PES) model of mongrel dogs expressed as minimum effect dose (iv) at iv dose range of 0.1-30 mg/kg.; format: functional, Canis lupus familiaris, Heart; procedure, shortened: as §6
[18] = tested on: Canis familiaris; experiment: In vivo intraduodenal activity in mongrel dogs was assessed by percent change in heart rate at active dose of 30 mg/kg, administered intradermally; format: functional, Canis lupus familiaris; conditions: in the assay text read “intraduodenally” for “intradermally”; procedure, shortened: as §3
[19] = tested on: Canis familiaris; experiment: In vivo antiarrhythmic efficacy in a programmed electrical stimulation (PES) model of mongrel dogs expressed as minimum effect dose (iv) at iv dose range of 0.1-10 mg/kg.; format: functional, Canis lupus familiaris, Heart; procedure, shortened: as §6
[20] = tested on: Canis familiaris; experiment: In vivo intraduodenal activity in mongrel dogs was assessed by percent change in blood pressure at active dose of 30 mg/kg, administered intradermally; format: functional, Canis lupus familiaris, Artery; conditions: in the assay text read “intraduodenally” for “intradermally”; procedure, shortened: as §3
[21] = tested on: Canis familiaris; experiment: In vivo antiarrhythmic efficacy in a programmed electrical stimulation (PES) model of mongrel dogs reported as number of animals effective at dose range of 0.1-10 mg/kg.; format: functional, Canis lupus familiaris, Heart; procedure, shortened: as §6
[22] = tested on: Canis familiaris; experiment: In vivo antiarrhythmic efficacy in PES model of mongrel dogs expressed as percent change in blood pressure at iv dose range of 0.1-10 mg/kg.; format: functional, Canis lupus familiaris; conditions: in the assay text read “1.0-10 mg/kg” for “0.1-10 mg/kg”; procedure, shortened: as §6
[23] = Canis lupus familiaris, Muscle tissue

| SMILES | Activity [1] [µM] | Activity [3] | Max delta APD95 [5] [%] | Max delta FRP [6] [%] | Activity [7] [µM] | Activity [8] | other results |
| --- | --- | --- | --- | --- | --- | --- | --- |
| Cc1c(C)[n+](C)c(C)n1CC(O)c1ccc(NS(C)(=O)=O)cc1.[Cl-] (configuration not stated) | 2.5 | Not recorded | 13 | 29 | – | – | Heart rate [2]: -12%; Blood pressure [4]: 19% |
| C[n+]1ccn(CCC(=O)c2ccc(NS(C)(=O)=O)cc2)c1.[Cl-] | 17.8 | – | 26 | 29 | 38.3 | – | Heart rate [2]: -2%; Blood pressure [4]: 6% |
| C[n+]1ccn(CCCc2ccc(NS(C)(=O)=O)cc2)c1.O=P([O-])(O)O | – | – | 47 | 13 | 7.2 | Not recorded | – |
| C[n+]1ccn(C[C@H](O)c2ccc(NS(C)(=O)=O)cc2)c1.[Cl-] | 14 | – | 58 | 25 | 0.3 | – | – |
| C[n+]1ccn(CC(O)c2ccc(NS(C)(=O)=O)cc2)c1 (configuration not stated) | 8.7 | – | 55 | 24 | 0.6 | – | – |
| C[n+]1ccn(CC(O)c2ccccc2)c1.[Br-] (configuration not stated) | 50 | Not recorded | 12 | 22 | – | – | – |
| CCCCCCC[n+]1ccn(CC(=O)c2ccc(NS(C)(=O)=O)cc2)c1.[Br-] | – | – | 21 | 14 | – | Not recorded | Activity [9]: 9 µM |
| CC(C)NCC(O)c1ccc(NS(C)(=O)=O)cc1.Cl (configuration not stated) [SOTALOL HYDROCHLORIDE] | – | – | 48 | 23 | – | – | Activity [10]: 14.4 µM; Activity [11]: 24.7 µM; Change [12]: -23%; Change [13]: 8%; Change [14]: -11%; Change [15]: -23%; No. of animals [16]: 3; Mean effective dose [17]: 1.4 |
| C[n+]1ccn(CC(=O)c2ccccc2)c1.[Br-] | – | – | – | – | 69 | Not recorded | Max delta FRP [6, 23]: Minimal effects |
| CC(C)[n+]1ccn(CC(O)c2ccc(NS(C)(=O)=O)cc2)c1 (configuration not stated) | – | Not recorded | – | – | – | Not recorded | Max delta APD95 ([5]; Canis lupus familiaris): Minimal effects |
| CCS(=O)(=O)Nc1ccc(C(O)Cn2cc[n+](C)c2)cc1.[Cl-] (configuration not stated) | 14.5 | – | 27 | 27 | 30 | – | – |
| CCCCCCC[n+]1ccn(CC(O)c2ccc(NS(C)(=O)=O)cc2)c1.O=P([O-])(O)O (configuration not stated) | 9 | – | 50 | 24 | 2.8 | – | Heart rate [2]: -10%; Blood pressure [4]: 6% |
| C[n+]1ccn(CCC(O)c2ccc(NS(C)(=O)=O)cc2)c1.[Cl-] (configuration not stated) | 100 | Not recorded | – | 20 | – | – | Max delta APD95 ([5]; Canis lupus familiaris): Minimal effects |
| CC[n+]1ccn(CC(O)c2ccc(NS(C)(=O)=O)cc2)c1.[Cl-] (configuration not stated) | 28.2 | – | 65 | 26 | 6.2 | – | – |
| C[n+]1ccn(CC(=O)c2ccc(NS(=O)(=O)C(F)(F)F)cc2)c1 | – | Not recorded | – | – | – | Not recorded | Max delta APD95 ([5]; Canis lupus familiaris): Minimal effects; Max delta FRP [6, 23]: Minimal effects |
| Cc1n(CC(=O)c2ccc(NS(C)(=O)=O)cc2)cc[n+]1C.[Cl-] | 14.7 | – | 33 | 32 | 24.8 | – | – |
| CC(C)[n+]1ccn(CC(=O)c2ccc(NS(C)(=O)=O)cc2)c1.[Cl-] | – | Not recorded | – | 14 | – | Not recorded | Max delta APD95 ([5]; Canis lupus familiaris): Minimal effects |
| CCS(=O)(=O)Nc1ccc(C(=O)Cn2cc[n+](C)c2)cc1.[Cl-] | 40 | – | 33 | 26 | 29 | – | – |
| C[n+]1ccn(CC(O)c2ccc(NS(=O)(=O)C(F)(F)F)cc2)c1 (configuration not stated) | – | Not recorded | – | – | – | Not recorded | Max delta APD95 ([5]; Canis lupus familiaris): Minimal effects; Max delta FRP [6, 23]: Minimal effects |
| Cc1c(C)[n+](C)c(C)n1CC(=O)c1ccc(NS(C)(=O)=O)cc1.[Cl-] | 15.8 | Not recorded | – | 26 | – | – | Max delta APD95 ([5]; Canis lupus familiaris): Minimal effects |
| C[n+]1ccn(C[C@@H](O)c2ccc(NS(C)(=O)=O)cc2)c1.[Cl-] | 7.5 | – | 74 | 31 | 0.7 | – | – |
| CC[n+]1ccn(CC(=O)c2ccc(NS(C)(=O)=O)cc2)c1.[Cl-] | 28.2 | – | 26 | 26 | 49.4 | – | – |
| C[n+]1ccn(CCc2ccc(NS(C)(=O)=O)cc2)c1.[I-] | 10 | – | 45 | 24 | 2.6 | – | Heart rate [18]: -13%; Min effective dose [19]: 6.5; Blood pressure [20]: 3%; No. effective [21]: 2; Blood pressure [22]: 13% |
